From ChEMBL document CHEMBL5653631, “A Potent and Selective ULK1 Inhibitor Suppresses Autophagy and Sensitizes Cancer Cells to Nutrient Stress” (iScience, 2018)
Values belong to the molecule of their own block, whether it stands above or below them.

What was measured:
[1] = biological target: T1, Tribbles homolog 2 (Homo sapiens) (UniProt Q92519); assay: Inhibition of human recombinant Trb2 at 500 nM related to control ULK1
T1 sequence (whole entry): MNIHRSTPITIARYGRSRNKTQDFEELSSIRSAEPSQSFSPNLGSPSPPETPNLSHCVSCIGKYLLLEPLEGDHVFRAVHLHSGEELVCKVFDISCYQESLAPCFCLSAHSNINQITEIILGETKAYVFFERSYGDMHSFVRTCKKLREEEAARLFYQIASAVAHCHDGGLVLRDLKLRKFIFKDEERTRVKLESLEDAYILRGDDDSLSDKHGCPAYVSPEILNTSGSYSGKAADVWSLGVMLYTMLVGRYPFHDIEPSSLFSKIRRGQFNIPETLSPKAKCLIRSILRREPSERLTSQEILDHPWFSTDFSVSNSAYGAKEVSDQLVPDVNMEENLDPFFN

[2] = biological target: Epidermal growth factor receptor (Homo sapiens) (UniProt P00533); assay: Inhibition of human recombinant EGFR at 500 nM in presence of ATP by radiometric assay relative to control
Chain of Epidermal growth factor receptor (Homo sapiens) (P00533 whole entry, canonical isoform): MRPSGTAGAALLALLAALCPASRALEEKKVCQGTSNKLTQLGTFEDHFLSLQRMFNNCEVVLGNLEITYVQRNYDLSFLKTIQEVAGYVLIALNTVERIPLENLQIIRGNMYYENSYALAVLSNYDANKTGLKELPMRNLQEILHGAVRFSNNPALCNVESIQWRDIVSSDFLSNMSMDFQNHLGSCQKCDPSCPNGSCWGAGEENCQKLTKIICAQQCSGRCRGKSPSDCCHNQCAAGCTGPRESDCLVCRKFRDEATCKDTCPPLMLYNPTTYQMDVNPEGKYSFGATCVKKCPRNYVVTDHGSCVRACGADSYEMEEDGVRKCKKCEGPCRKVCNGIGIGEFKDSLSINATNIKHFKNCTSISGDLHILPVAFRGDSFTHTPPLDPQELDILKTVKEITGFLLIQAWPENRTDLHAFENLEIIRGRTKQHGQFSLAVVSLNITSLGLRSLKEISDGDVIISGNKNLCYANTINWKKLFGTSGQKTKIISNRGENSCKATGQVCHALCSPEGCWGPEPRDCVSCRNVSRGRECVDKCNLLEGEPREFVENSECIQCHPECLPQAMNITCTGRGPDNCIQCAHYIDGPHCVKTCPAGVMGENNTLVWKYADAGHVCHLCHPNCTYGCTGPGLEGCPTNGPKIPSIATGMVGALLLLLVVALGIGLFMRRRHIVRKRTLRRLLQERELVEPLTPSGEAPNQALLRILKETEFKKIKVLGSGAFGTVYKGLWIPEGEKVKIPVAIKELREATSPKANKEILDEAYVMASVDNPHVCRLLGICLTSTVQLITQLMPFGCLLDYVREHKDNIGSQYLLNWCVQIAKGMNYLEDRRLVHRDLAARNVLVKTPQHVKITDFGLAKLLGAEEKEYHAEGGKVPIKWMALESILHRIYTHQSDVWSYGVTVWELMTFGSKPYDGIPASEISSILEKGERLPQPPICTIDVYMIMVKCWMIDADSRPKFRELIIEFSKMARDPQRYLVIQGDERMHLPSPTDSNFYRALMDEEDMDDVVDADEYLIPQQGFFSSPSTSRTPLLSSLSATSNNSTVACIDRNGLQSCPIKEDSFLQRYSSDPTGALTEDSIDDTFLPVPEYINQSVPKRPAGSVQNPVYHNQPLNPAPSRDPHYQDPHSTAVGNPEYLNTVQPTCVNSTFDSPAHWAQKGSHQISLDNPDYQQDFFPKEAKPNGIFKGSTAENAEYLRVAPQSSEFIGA

[3] = biological target: Maternal embryonic leucine zipper kinase (Homo sapiens) (UniProt Q14680); assay: Inhibition of human recombinant MELK at 500 nM related to control ULK1
Chain of Maternal embryonic leucine zipper kinase (Homo sapiens) (Q14680 whole entry, looked up): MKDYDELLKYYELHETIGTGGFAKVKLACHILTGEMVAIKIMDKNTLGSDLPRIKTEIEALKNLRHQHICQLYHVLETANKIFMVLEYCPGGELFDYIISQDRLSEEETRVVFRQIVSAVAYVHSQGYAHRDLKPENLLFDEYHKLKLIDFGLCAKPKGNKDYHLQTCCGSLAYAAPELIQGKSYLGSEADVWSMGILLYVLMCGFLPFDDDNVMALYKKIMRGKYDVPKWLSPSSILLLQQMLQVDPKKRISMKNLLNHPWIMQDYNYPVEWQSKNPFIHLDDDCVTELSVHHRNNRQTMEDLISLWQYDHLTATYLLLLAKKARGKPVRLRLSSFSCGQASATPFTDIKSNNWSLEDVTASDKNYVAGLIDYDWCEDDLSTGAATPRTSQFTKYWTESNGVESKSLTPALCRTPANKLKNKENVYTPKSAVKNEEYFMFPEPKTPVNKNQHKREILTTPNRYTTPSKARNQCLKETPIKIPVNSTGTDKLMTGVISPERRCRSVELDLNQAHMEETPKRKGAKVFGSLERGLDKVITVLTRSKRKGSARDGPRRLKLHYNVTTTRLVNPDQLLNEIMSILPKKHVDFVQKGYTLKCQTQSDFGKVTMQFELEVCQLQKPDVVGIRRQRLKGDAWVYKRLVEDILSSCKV

[4] = biological target: T2, Serine/threonine-protein kinase Sgk1 (Homo sapiens) (UniProt O00141); assay: Inhibition of human recombinant SGK1 at 500 nM related to control ULK1
T2 sequence (whole entry): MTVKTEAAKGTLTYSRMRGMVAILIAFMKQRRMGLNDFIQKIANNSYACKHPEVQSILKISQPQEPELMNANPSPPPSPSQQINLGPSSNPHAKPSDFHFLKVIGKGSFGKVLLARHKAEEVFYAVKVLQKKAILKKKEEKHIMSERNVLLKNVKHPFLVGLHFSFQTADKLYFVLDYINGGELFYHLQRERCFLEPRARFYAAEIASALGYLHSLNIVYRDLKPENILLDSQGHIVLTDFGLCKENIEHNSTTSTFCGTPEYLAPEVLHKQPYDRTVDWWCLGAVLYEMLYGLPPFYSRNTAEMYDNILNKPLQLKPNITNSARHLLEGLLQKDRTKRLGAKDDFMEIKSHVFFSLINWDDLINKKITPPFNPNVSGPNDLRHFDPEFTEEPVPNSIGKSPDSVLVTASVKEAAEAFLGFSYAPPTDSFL

[5] = biological target: Tyrosine-protein kinase Fes/Fps (Homo sapiens) (UniProt P07332); assay: Inhibition of human recombinant FES at 500 nM related to control ULK1
[6] = biological target: Proto-oncogene tyrosine-protein kinase receptor Ret (Homo sapiens) (UniProt P07949); assay: Inhibition of human recombinant RET at 40 nM related to control ULK1
Chain of Proto-oncogene tyrosine-protein kinase receptor Ret (Homo sapiens) (P07949 whole entry): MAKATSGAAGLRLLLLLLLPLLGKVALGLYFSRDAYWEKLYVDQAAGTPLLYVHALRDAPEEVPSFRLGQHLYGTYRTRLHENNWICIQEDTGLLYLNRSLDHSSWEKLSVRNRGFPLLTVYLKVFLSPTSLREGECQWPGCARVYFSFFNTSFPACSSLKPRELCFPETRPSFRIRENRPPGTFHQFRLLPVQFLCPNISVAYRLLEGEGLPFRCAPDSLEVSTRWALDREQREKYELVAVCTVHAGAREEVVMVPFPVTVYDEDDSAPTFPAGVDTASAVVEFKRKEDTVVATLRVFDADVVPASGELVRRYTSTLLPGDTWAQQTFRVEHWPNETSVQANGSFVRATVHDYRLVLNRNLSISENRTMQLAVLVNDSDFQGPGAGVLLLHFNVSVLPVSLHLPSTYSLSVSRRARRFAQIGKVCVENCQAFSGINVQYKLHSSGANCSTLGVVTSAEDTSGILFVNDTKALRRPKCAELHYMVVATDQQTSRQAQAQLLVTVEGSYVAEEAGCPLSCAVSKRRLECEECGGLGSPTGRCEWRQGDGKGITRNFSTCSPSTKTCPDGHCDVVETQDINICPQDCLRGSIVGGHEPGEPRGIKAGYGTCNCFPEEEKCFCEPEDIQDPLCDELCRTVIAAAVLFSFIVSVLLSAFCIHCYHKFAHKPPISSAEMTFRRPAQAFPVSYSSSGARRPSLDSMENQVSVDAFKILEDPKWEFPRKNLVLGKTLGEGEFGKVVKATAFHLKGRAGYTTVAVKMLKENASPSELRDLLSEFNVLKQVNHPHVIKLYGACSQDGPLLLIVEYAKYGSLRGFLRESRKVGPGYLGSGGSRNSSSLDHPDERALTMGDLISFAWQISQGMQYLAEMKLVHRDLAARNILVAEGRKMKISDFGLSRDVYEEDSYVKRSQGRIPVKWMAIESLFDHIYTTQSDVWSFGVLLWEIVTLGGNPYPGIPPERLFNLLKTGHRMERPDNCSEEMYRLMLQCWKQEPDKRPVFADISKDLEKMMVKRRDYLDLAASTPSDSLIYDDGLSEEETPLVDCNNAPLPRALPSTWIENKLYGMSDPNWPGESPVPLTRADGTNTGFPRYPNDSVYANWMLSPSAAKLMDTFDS

[7] = biological target: RAC-beta serine/threonine-protein kinase (Homo sapiens) (UniProt P31751); assay: Inhibition of human recombinant AKT2 at 40 nM in presence of ATP by radiometric assay relative to control
Chain of RAC-beta serine/threonine-protein kinase (Homo sapiens) (P31751 whole entry): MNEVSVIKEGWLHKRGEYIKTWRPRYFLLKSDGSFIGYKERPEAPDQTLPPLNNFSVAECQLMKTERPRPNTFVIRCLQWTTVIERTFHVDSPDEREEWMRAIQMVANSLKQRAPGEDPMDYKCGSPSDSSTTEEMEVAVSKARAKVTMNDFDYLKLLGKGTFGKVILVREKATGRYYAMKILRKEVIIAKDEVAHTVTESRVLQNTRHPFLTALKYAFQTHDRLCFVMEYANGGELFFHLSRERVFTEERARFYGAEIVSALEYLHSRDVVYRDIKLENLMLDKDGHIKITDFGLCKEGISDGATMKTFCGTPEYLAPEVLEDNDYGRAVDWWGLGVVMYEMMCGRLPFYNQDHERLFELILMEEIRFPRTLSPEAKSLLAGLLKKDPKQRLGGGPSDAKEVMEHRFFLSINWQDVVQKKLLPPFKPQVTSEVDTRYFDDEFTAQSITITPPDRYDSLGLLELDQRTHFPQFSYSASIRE
Procedure, shortened: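 Panel of 327 recombinant human kinases in radiometric activity assays, each screened in duplicate at a single inhibitor concentration; percent activity remaining relative to vehicle control, percent inhibition taken as 100 minus activity remaining.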

[8] = biological target: Serine/threonine-protein kinase MARK1 (Homo sapiens) (UniProt Q9P0L2); assay: Inhibition of human recombinant MARK1 at 40 nM in presence of ATP by radiometric assay relative to control
[9] = biological target: Epidermal growth factor receptor (Homo sapiens) (UniProt P00533); assay: Inhibition of human recombinant EGFR at 15 nM related to control ULK1
[10] = biological target: Phosphorylase b kinase gamma catalytic chain, skeletal muscle/heart isoform (Homo sapiens) (UniProt Q16816); assay: Inhibition of human recombinant PHKg1 at 15 nM in presence of ATP by radiometric assay relative to control
Chain of Phosphorylase b kinase gamma catalytic chain, skeletal muscle/heart isoform (Homo sapiens) (Q16816 whole entry, looked up, canonical isoform): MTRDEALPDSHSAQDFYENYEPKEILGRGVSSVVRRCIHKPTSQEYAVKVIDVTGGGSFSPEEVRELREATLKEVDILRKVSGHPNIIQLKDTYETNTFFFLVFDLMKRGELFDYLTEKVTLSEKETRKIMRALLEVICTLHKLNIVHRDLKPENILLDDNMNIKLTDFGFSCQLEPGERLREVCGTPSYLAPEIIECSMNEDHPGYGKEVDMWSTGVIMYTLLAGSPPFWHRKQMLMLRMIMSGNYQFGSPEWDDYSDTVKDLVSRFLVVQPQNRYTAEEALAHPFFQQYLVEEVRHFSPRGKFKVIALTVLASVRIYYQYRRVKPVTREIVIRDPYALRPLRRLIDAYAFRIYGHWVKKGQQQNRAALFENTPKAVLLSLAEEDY

[11] = biological target: T3, Activin receptor type-1 (Homo sapiens) (UniProt Q04771); assay: Inhibition of human recombinant ALK2 at 15 nM related to control ULK1
T3 sequence (whole entry): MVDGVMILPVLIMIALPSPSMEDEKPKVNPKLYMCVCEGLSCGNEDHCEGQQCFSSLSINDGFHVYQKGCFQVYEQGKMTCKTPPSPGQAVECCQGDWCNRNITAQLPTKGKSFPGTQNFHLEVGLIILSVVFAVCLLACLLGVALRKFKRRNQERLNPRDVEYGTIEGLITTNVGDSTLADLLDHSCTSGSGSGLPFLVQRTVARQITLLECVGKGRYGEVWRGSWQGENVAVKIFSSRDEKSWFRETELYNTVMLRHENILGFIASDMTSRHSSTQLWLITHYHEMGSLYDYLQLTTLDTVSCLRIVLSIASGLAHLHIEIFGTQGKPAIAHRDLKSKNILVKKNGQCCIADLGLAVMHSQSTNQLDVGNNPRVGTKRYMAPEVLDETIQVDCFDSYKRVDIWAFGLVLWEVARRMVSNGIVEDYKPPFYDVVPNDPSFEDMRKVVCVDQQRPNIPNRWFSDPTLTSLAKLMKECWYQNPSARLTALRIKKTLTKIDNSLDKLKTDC
Procedure, shortened: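 Panel of 327 recombinant human kinases, each assayed in vitro by radiometric activity assay in duplicate at a single inhibitor concentration per compound, chosen with reference to its ULK1 inhibition. Activity remaining was expressed as percent of vehicle control, and percent inhibition was calculated as 100 minus percent activity remaining.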

[12] = biological target: Mitogen-activated protein kinase kinase kinase kinase 4 (Homo sapiens) (UniProt O95819); assay: Inhibition of human recombinant HGK at 15 nM in presence of ATP by radiometric assay relative to control
Chain of Mitogen-activated protein kinase kinase kinase kinase 4 (Homo sapiens) (O95819 2-1239 limits assumed): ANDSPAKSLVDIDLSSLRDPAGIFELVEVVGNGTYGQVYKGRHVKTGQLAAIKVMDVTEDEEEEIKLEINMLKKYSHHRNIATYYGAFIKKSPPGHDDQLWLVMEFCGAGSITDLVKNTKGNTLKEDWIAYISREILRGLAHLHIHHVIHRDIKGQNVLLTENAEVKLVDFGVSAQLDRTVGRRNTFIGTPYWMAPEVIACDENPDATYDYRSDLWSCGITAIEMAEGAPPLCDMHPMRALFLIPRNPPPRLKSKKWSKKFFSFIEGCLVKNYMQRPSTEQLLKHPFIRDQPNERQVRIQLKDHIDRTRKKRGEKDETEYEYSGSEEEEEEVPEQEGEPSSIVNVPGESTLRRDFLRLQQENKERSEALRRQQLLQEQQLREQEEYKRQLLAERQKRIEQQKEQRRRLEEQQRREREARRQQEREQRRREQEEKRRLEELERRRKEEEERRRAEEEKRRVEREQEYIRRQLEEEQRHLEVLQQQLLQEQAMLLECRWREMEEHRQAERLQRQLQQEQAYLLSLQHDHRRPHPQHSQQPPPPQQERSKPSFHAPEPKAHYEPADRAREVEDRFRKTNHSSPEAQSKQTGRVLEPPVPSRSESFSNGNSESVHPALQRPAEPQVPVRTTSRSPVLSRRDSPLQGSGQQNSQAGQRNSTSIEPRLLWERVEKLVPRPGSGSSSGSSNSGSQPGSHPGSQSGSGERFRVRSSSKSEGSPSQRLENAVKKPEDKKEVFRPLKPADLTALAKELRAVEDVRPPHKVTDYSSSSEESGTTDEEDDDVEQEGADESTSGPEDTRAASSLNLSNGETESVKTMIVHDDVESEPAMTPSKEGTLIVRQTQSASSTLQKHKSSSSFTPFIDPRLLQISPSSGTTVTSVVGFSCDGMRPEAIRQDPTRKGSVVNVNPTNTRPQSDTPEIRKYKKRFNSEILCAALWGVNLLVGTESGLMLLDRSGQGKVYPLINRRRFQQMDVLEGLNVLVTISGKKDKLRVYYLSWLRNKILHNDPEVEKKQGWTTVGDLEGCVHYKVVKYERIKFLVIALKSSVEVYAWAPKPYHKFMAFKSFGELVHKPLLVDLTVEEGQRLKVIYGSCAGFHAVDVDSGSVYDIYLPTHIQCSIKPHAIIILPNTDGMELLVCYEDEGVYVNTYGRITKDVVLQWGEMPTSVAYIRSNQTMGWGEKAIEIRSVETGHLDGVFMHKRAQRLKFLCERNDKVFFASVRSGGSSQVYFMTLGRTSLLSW

[13] = biological target: [Pyruvate dehydrogenase (acetyl-transferring)] kinase isozyme 4, mitochondrial (Homo sapiens) (UniProt Q16654); assay: Inhibition of human recombinant PDHK4 at 15 nM related to control ULK1

- fold change (FC) [1]: 0
- inhibition [2]: 3%
- fold change (FC) [3]: 0
- fold change (FC) [4]: 0.03
- fold change (FC) [5]: 0.38
Compound: CNC(=O)c1ccccc1Oc1nc(Nc2cc(OC)c(OC)c(OC)c2)ncc1Br

- fold change (FC) [6]: 0
- inhibition [7]: 10%
- inhibition [8]: 29%
Compound: O=C(N[C@@H](C1CC1)C(F)(F)F)c1cc(-c2cnn3cc(-c4ccc(F)cc4)cnc23)cs1

- fold change (FC) [9]: 0.03
- inhibition [10]: 51%
- fold change (FC) [11]: 0.3
- inhibition [12]: 0%
- fold change (FC) [13]: 0.02
Compound: CC(C)[C@H](NC(=O)c1cc(-c2cnn3cc(-c4ccc(OCCN5CCCCC5)cc4)cnc23)cs1)C(F)(F)F
